Experimental data taken from paper PMC2897705 (Biochemistry, 2010).
One block for each molecule: values may come before it.

Legend:
Assay type in all cases: biochemical
LRRK2 [1] = target: T1, LRRK2 (Mus musculus, UniProt Q5S006); experiment: TR-FRET assay of LRRK2-catalyzed PLK-peptide phosphorylation
Procedure, shortened: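 Mouse-brain-derived LRRK2 (4 nM) phosphorylates PLK-peptide (RRRSLLE) with varied ATP. Runs are in duplicate, 4 h at room temperature, stopped with 10 mM EDTA, then 2 h with 2 nM Eu-anti-phospho-PLK before the TR-FRET read. For inhibitor studies, ATP is varied at 100 nM PLK-peptide with test compound 0–16.7 µM. Initial velocities are fitted by nonlinear least squares.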

LRRK2 [2] = target: T1, LRRK2; experiment: Radiometric assay of LRRK2-catalyzed LRRKtide phosphorylation; conditions: for effect of nucleotide on kinase activity: LRRKtide phosphorylation, data not shown
LRRK2 [3] = target: T1, LRRK2; experiment: Radiometric TLC assay of LRRK2-catalyzed GTP hydrolysis; conditions: for Ki: read-out: apparent dissociation constant Ki,app
Procedure, shortened: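 LRRK2 purified from BAC-transgenic mouse brain (30 nM) starts GTP hydrolysis with GTP plus [α-33P]-GTP. Runs are in triplicate, 20 min at room temperature, stopped with 20 mM EDTA. [α-33P]-GDP is resolved on PEI-cellulose TLC (0.5 M KH2PO4, pH 3.4) and counted by scintillation. Initial velocities versus [GTP] are fitted to Michaelis–Menten.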

[4] = 200 µM GTP, 0.5 mM ADP, 0.5 mM ATP or 1 µM PLK

T1 sequence (Q5S006 whole entry): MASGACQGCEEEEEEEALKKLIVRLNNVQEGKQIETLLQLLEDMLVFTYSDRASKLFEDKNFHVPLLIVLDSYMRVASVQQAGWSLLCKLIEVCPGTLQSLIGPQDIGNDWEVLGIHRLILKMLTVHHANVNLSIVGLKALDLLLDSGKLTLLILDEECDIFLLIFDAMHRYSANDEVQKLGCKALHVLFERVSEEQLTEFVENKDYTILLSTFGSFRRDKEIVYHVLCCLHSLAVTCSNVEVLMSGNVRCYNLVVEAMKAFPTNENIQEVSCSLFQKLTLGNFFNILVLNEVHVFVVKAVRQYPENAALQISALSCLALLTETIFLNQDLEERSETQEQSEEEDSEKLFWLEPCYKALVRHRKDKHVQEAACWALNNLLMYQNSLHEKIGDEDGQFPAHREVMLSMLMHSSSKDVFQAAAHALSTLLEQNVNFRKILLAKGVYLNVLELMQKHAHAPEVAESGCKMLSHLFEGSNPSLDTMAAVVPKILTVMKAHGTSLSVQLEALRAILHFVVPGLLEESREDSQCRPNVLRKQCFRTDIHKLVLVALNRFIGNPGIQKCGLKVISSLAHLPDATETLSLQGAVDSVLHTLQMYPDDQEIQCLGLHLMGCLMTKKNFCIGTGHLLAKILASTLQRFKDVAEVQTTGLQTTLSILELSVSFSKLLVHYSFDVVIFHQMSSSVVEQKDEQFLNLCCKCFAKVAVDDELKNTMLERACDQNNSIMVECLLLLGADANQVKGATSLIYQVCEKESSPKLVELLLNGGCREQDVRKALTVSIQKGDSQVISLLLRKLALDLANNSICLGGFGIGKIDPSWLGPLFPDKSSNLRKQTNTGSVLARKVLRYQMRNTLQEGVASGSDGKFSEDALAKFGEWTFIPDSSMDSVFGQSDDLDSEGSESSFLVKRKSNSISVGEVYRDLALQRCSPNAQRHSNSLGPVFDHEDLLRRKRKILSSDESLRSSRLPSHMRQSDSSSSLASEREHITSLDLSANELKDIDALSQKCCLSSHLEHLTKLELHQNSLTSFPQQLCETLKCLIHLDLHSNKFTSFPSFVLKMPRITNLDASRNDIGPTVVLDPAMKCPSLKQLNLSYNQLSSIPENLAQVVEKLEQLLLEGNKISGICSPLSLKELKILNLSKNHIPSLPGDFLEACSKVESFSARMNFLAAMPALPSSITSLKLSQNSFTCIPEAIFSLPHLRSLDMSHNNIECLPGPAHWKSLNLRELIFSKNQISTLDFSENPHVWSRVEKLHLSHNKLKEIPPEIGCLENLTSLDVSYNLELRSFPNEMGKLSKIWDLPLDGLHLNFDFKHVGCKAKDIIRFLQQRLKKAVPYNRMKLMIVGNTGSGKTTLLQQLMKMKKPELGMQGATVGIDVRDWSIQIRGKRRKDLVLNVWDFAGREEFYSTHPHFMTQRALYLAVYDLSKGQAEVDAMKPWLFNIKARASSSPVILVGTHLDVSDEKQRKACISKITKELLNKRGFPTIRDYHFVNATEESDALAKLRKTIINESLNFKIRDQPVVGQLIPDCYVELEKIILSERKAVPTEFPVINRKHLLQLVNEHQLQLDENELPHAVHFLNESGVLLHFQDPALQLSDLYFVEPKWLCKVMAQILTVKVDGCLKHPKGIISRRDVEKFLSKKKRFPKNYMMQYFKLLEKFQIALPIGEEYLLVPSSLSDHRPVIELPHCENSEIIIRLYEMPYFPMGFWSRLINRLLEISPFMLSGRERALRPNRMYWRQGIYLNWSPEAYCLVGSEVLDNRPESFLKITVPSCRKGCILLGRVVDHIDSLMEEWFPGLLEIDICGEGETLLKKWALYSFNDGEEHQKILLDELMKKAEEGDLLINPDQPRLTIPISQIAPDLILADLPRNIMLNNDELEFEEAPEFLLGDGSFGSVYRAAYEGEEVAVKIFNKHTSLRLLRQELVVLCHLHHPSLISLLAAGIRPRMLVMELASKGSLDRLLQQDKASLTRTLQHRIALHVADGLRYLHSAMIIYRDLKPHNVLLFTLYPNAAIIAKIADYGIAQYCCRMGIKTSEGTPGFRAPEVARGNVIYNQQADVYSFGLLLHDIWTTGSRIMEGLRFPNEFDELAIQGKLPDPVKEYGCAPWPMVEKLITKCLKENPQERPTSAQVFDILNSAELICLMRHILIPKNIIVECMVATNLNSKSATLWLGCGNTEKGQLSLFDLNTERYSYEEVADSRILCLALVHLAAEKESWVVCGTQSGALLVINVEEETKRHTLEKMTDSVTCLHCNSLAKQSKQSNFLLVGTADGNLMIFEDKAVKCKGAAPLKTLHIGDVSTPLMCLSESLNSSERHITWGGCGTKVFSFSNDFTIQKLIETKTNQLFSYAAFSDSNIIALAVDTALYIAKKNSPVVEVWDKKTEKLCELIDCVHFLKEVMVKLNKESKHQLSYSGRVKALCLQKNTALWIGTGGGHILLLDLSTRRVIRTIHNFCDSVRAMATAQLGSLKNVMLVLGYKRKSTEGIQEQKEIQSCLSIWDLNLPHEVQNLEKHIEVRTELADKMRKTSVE

SMILES: Nc1ncnc2c1ncn2[C@@H]1O[C@H](COP(=O)(O)OP(=O)(O)OP(=O)(O)O)[C@@H](O)[C@H]1O [ATP]
KA (KATP) (LRRK2 [1]; ATP with PLK-peptide as phosphoryl acceptor, global fit): 13 ± 2.9 µM
KA (KATP) (LRRK2 [2]; ATP with LRRKtide as phosphoryl acceptor, global fit): 67 ± 6.4 µM
inhibition of GTPase activity (LRRK2 [3]; [4]): Inhibition of GTPase activity was detected

SMILES: CN[C@@H]1C[C@H]2O[C@@](C)([C@@H]1OC)n1c3ccccc3c3c4c(c5c6ccccc6n2c5c31)C(=O)NC4 [staurosporine]
inhibition of LRRK2 kinase activity (LRRK2 [1]; kinase assay not specified, data not shown): inhibits LRRK2 kinase activity
inhibition of GTPase activity (LRRK2 [3]; data not shown): does not inhibit GTPase activity at all

SMILES: Nc1nc2c(ncn2[C@@H]2O[C@H](COP(=O)(O)OP(=O)(O)OP(=O)(O)O)[C@@H](O)[C@H]2O)c(=O)[nH]1 [GTP]
effect of nucleotide on kinase activity (LRRK2 [2]): no significant activation or inhibition of kinase activity was detected
solvent isotope effect ^Dkcat (LRRK2 [3]; 1 mM GTP, pH 7.4, D2O molar fraction 0.86, four experiments): 0.97 ± 0.04
kcat (LRRK2 [3]; GTP hydrolysis): 0.23 ± 0.02 s⁻¹
Km (LRRK2 [3]; read-out: Km (KGTP), GTP hydrolysis): 210 ± 29 µM

SMILES: Nc1nc2c(ncn2[C@@H]2O[C@H](COP(=O)(O)O)[C@@H](O)[C@H]2O)c(=O)[nH]1 [GMP]
effect of nucleotide on kinase activity (LRRK2 [2]): no significant activation or inhibition of kinase activity was detected
Ki (LRRK2 [3]; 200 µM GTP): 2900 ± 300 µM

Further lines, with some results ahead:

Ki (LRRK2 [1]; read-out: Ki,e, PLK-peptide as phosphoryl acceptor): 2.5 µM
difference of Ki,e between PLK-peptide and LRRKtide reactions (LRRK2 [2]): 5 fold
Ki (LRRK2 [2]; read-out: Ki,e, LRRKtide as phosphoryl acceptor): 12 µM
SMILES: Nc1ncnc2c1ncn2[C@@H]1O[C@H](COP(=O)(O)O)[C@@H](O)[C@H]1O [AMP]

difference in dissociation constants, GTPase vs kinase reaction (LRRK2 [3]): 30 fold
Ki (LRRK2 [3]; 200 µM GTP): 600 ± 100 µM
SMILES: Nc1ncnc2c1ncn2[C@@H]1O[C@H](COP(=O)(O)OP(=O)(O)O)[C@@H](O)[C@H]1O [ADP]
inhibition of GTPase activity (LRRK2 [3]; [4]): Inhibition of GTPase activity was detected

Ki (LRRK2 [3]; 200 µM GTP): 97 ± 16 µM
SMILES: Nc1nc2c(ncn2[C@@H]2O[C@H](COP(=O)(O)OP(=O)(O)O)[C@@H](O)[C@H]2O)c(=O)[nH]1 [GDP]
effect of nucleotide on kinase activity (LRRK2 [2]): no significant activation or inhibition of kinase activity was detected
